Laboratory results reported in ChEMBL document CHEMBL1140233, “Synthesis and preliminary biological evaluation of novel pyrazolo[1,5-a]pyrazin-4(5H)-one derivatives as potential agents against A549 lung cancer cells” (Bioorg Med Chem, 2008).
pIC50: −log10 of the molar value. Active and inactive are the calls of the source. The calls are words filed in the database; no cut-off is given here.

Assays:
A549 [1] = experiment: Growth inhibition of human A549 cells after 48 hrs by MTT assay; assay type: functional, cell-based; details: A549, 48 h
Summary of the method: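 A549 cells kept in RPMI 1640 with 10% (v/v) bovine calf serum and 80 U/ml gentamicin at 37 °C, 5% CO2, and seeded in 96-well plates at 6250/cm². They were exposed to compound at 8, 16, 32 and 64 µM for 12, 24 or 48 h. Viability was read by MTT absorbance at 570 nm and expressed as percent of untreated control (n = 3).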

A549 [2] = experiment: Viability of human A549 cells at 32 uM after 12 hrs by MTT assay relative to control; details: A549, 12 h
A549 [3] = experiment: Induction of apoptosis in human A549 cells assessed as DNA fragmentation at 32 uM after 48 hrs by acridine orange staining; assay type: functional, cell-based
Summary of the method: (§1)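 A549 cells in RPMI 1640 with 10% bovine calf serum were treated with compound at 16 or 32 µM for 24 or 48 h. They were then stained with acridine orange for 1 min at room temperature and imaged by fluorescence microscopy. Nuclear DNA fragmentation, chromatin condensation and the volume of the acidic compartment were scored by eye (n = 4).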

A549 [4] = experiment: Induction of necrosis in human A549 cells at 64 uM after 48 hrs by LDH assay; assay type: functional, cell-based
Summary of the method: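 A549 cells cultured in RPMI 1640 with 10% bovine calf serum were exposed to compound at 64 µM for 48 h. LDH released into the culture medium was measured by absorbance at 340 nm on a UV–vis spectrometer and compared with untreated control cells.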

A549 [5] = experiment: Induction of apoptosis in human A549 cells assessed as DNA fragmentation at 16 uM after 24 hrs by acridine orange staining; assay type: functional, cell-based; summary of the method: as §1
A549 [6] = experiment: Induction of apoptosis in human A549 cells assessed as DNA fragmentation at 16 uM after 48 hrs by acridine orange staining; assay type: functional, cell-based; summary of the method: as §1
A549 [7] = experiment: Viability of human A549 cells at 32 uM after 48 hrs by MTT assay relative to control; details: A549, 48 h
A549 [8] = experiment: Viability of human A549 cells at 32 uM after 24 hrs by MTT assay relative to control; details: A549, 24 h
A549 [9] = experiment: Induction of apoptosis in human A549 cells assessed as DNA fragmentation at 32 uM after 24 hrs by acridine orange staining; assay type: functional, cell-based; summary of the method: as §1
A549 [10] = experiment: Induction of autophagy in human A549 cells assessed as volume of cellular acidic compartment at 32 uM by acridine orange staining; assay type: functional, cell-based; summary of the method: as §1
A549 [11] = experiment: Viability of human A549 cells at 64 uM after 48 hrs by MTT assay relative to control; details: A549, 48 h

COc1ccc(-c2cc3n(n2)CCN(Cc2ccc(Cl)nc2)C3=O)cc1
pIC50 (A549 [1]): < 4.19

COc1ccc(-c2cc3n(n2)CCN(CCc2ccc(OC)c(OC)c2)C3=O)cc1
pIC50 (A549 [1]): < 4.19

CC(C)(C)c1ccc(CN2CCn3nc(-c4ccccc4)cc3C2=O)cc1
pIC50 (A549 [1]): < 4.19

COc1ccc(CCN2CCn3nc(-c4ccc(Cl)cc4)cc3C2=O)cc1OC
pIC50 (A549 [1]): < 4.19

O=C1c2cc(-c3ccc(Cl)cc3)nn2CCN1Cc1ccccc1
pIC50 (A549 [1]): 4.65 | viability at 32 µM (A549 [2]): 78.7% | Activity (A549 [3]): inactive | Activity (A549 [4]): inactive | Activity (A549 [5]): inactive | Activity (A549 [6]): inactive | viability at 32 µM (A549 [7]): 39.2% | viability at 32 µM (A549 [8]): 73.6% | Activity (A549 [9]): inactive | Activity (A549 [10]): Active | viability at 64 µM (A549 [11]): 26.5%

COc1ccc(-c2cc3n(n2)CCN(C(C)C)C3=O)cc1
pIC50 (A549 [1]): < 4.19

O=C1c2cc(-c3ccccc3)nn2CCN1Cc1ccccc1
pIC50 (A549 [1]): < 4.19

COc1ccc(-c2cc3n(n2)CCN(Cc2ccccc2)C3=O)cc1
pIC50 (A549 [1]): < 4.19

CC(C)N1CCn2nc(-c3ccccc3)cc2C1=O
pIC50 (A549 [1]): < 4.19

O=C1c2cc(-c3ccc(Cl)cc3)nn2CCN1Cc1ccc(Cl)nc1
pIC50 (A549 [1]): 4.40 | Activity (A549 [4]): inactive

CC(C)N1CCn2nc(-c3ccc(Cl)cc3)cc2C1=O
pIC50 (A549 [1]): 4.51 | viability at 32 µM (A549 [2]): 81.4% | Activity (A549 [4]): inactive | viability at 32 µM (A549 [7]): 50% | viability at 32 µM (A549 [8]): 75.7% | viability at 64 µM (A549 [11]): 34.6%

COc1ccc(CCN2CCn3nc(-c4ccccc4)cc3C2=O)cc1OC
pIC50 (A549 [1]): 4.50 | Activity (A549 [4]): inactive

COc1ccc(-c2cc3n(n2)CCN(Cc2ccc(C(C)(C)C)cc2)C3=O)cc1
pIC50 (A549 [1]): 4.30 | Activity (A549 [4]): inactive

CCCCN1CCn2nc(-c3ccccc3)cc2C1=O
pIC50 (A549 [1]): < 4.19

CC(C)(C)c1ccc(CN2CCn3nc(-c4ccc(Cl)cc4)cc3C2=O)cc1
pIC50 (A549 [1]): < 4.19

O=C1c2cc(-c3ccccc3)nn2CCN1Cc1ccc(Cl)nc1
pIC50 (A549 [1]): < 4.19

CCCCN1CCn2nc(-c3ccc(OC)cc3)cc2C1=O
pIC50 (A549 [1]): 4.20

CCCCN1CCn2nc(-c3ccc(Cl)cc3)cc2C1=O
pIC50 (A549 [1]): 4.53 | Activity (A549 [4]): inactive
